High-throughput results from PubChem BioAssay.
CHO parental Ca – signal in parental CHO cells, OX1R antagonist counter-screen | parental CHO-K1, ATP-induced calcium, Fluo-8 fluorescence | inhibition, % at 5.6 µM | 330,000 compounds, 0.63% hits | AID 463079;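 active means inhibition above that plate's mean sample inhibition plus 3 SD, cut at about 26% in these data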
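Assay system: parental CHO cells; Read-out basis: percent inhibition of ATP-evoked calcium rise, normalized to controls; Benchmarks: ATP and no-ATP DMSO wells; Compound dosing: single nominal dose of 5.6 µM per compound; Signal: Fluo-8 calcium dye fluorescence; Also added: ATP as calcium-mobilizing challenge; Repeats: singlicate.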
GalR3 antagonist – antagonists of human GalR3; HEK293 GalR3-CNG cAMP membrane potential fluorescence; galR3 body fused to GalR1 C-terminus; inhibition, % at 3 µM; 360,000 compounds, 0.44% hits;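 active means inhibition above the screen-wide average plus 3 SD, cut at about 13% in these data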;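 further: forskolin and galanin both at EC90 stimulate the cells; cAMP rise reported by CNG channel membrane potential dye signal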
TAAR1 ag – human TAAR1 agonism; CHO RD-HGA16 TAAR1, Fluo-8 calcium fluorescence; vehicle wells 0%, saturating PEA agonist 100%; 360,000 compounds, 0.99% hits; activation, % at 3 µM;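 active means activation above the mean activation of all test compounds in the run plus 3 SD, cut at about 38% in these data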
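System: CHO RD-HGA16 cells carrying human TAAR1 plus Gα16; Incubation: 17-24 h seeding, 75 min 37 °C dye, 30 min RT; Measured by: Fluo-8 fluorescence, 5 s baseline then 140 s kinetic read; Control set: DMSO and PEA EC100; Replication: single well for each compound.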
OX1R antag-1 – OX1R (human) antagonism. inhibition, % at 6.6 µM. 330,000 compounds, 1.8% hits. OX1R-expressing cells, FRET antagonist read-out. O43613; in the data active means inhibition mostly above about 38%, no sharp cut-off; inactive means mostly below about 40%
Target sequence (O43613 whole entry, looked up): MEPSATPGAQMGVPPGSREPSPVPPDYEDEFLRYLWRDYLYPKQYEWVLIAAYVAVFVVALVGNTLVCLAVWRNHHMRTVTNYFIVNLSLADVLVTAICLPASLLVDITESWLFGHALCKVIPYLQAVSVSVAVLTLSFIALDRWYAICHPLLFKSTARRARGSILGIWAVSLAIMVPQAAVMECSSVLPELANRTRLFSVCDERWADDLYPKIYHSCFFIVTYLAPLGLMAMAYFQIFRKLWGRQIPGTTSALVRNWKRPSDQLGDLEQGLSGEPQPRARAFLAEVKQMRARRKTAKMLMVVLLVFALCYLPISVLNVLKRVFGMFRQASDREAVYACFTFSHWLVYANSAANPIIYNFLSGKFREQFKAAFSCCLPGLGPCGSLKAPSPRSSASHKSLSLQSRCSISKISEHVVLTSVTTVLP
TAAR1 antag – human TAAR1 antagonism; inhibition, % at 3 µM; Q96RJ0; 360,000 compounds, 1.5% hits; AID 624466; CHO RD-HGA16 TAAR1, Fluo-8 calcium fluorescence, antagonist;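 active means inhibition above a per-plate cutoff, the mean inhibition of test compounds on that plate plus 3 SD, cut at about 49% in these data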
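Assay system: CHO-derived RD-HGA16 cells stably expressing human TAAR1 plus Gα16. Timing: 140 s kinetic read after compound, 140 s after agonist. Technique: kinetic Fluo-8 calcium fluorescence measurement. Measure: % inhibition of agonist calcium response.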
OX1R antag-2 – human HCRTR1 antagonism | O43613 | CHO/OX1R cells, Fluo-8 calcium fluorescence, orexin A | inhibition, % at 5 µM | 330,000 compounds, 0.43% hits | AID 434989;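 active means inhibition above its plate's threshold, mean inhibition of all tested compounds on the plate plus 3 SD, cut at about 37% in these data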
Numbers stand for hits; - = inactive; . = not tested or not shown. Compounds with a hit are over-represented: about 4.2% of the library has one in this group of screens.

SMILES	CHO parental Ca	GalR3 antagonist	TAAR1 ag	OX1R antag-1	TAAR1 antag	OX1R antag-2
COc1ccccc1OCCCc1c(C)n[nH]c1C	-	-	-	-	-	-
O=C(Cn1cc([N+](=O)[O-])nc1[N+](=O)[O-])N1CCN(c2ccccc2)CC1	-	-	-	48	-	-
Cc1cccc(Nc2ccccc2C(=O)OCC(=O)NCc2ccco2)c1C	-	-	-	-	-	-
Cc1cc(C(=O)CSc2nc3ccccc3c(=O)[nH]2)c(C)n1CC1CCCO1 (stereo unspecified)	60	-	-	-	-	-
O=C(C1CCN(S(=O)(=O)c2cccc3nsnc23)CC1)N1CCCCC1	-	-	-	44	-	-
COc1ccc(/C=C2\CCCC3C2=NC(=S)NC3c2ccc(OC)cc2)cc1 (stereo unspecified)	-	-	-	-	-	-
Cc1ccc(C(=O)NCC(=O)OCc2nnc(-c3ccc([N+](=O)[O-])cc3)o2)s1	-	-	-	38	-	-
O=C(CSc1ncccn1)N1CCN(S(=O)(=O)c2ccccc2)CC1	-	-	-	-	-	-
COc1ccc(CCNc2oc(Cc3ccccc3)nc2C#N)cc1OC	-	-	-	-	-	-
Cc1ccc(NC(=O)CCS(=O)(=O)c2cccc3nonc23)cc1	-	-	-	-	-	-
O=C(O/N=C\c1ccc(N2CCCCC2)c([N+](=O)[O-])c1)c1cccc(C(F)(F)F)c1	-	-	-	-	-	-
O=C(C1CCCN(S(=O)(=O)c2cccc3nsnc23)C1)N1CC=C(c2ccccc2)CC1 (stereo unspecified)	-	-	-	-	50	-
CC(=O)Nc1nnc(-c2ccc3c(c2)CCCC3)o1	-	-	-	-	-	-
COc1cc(F)cc(-c2ccc3c(c2)c(-c2cccs2)c(-c2cc(OC)cc(OC)c2)n3C)c1	-	-	50	-	-	-
CC(NC(=O)COC(=O)/C(=C/c1cccs1)c1cccs1)c1ccccc1 (stereo unspecified)	-	-	-	-	52	-
S=C1Cc2ccccc2N1	.	-	43	.	-	.
CCc1ccc(NC(=S)NC2CCN(Cc3ccccc3)CC2)cc1	-	-	-	-	-	-
CC(=O)Oc1c(C(C)C)cc(N(C(C)=O)c2ccccc2)cc1C(C)C	-	-	-	-	-	-
CCCCCCCCCCCCCCCCn1cc[n+](C)c1	71	-	-	-	-	85
O=C(NCc1ccco1)c1ccc2c(c1)C(=O)c1ccccc1-2	-	-	-	37	-	-
Cc1ccc(-c2noc(C3CCCN(C(=O)c4ccc(F)cc4F)C3)n2)cc1 (stereo unspecified)	-	-	-	-	-	-
COc1ccc(N2CCN(C(=O)CSc3nnc(C)c(=O)[nH]3)CC2)cc1	36.7	-	-	-	-	-
COCCNC(=O)C1CCCN(S(=O)(=O)c2cccc3nsnc23)C1 (stereo unspecified)	-	-	-	48	-	-
CC(C)C[C@H](NS(=O)(=O)c1ccc(F)cc1F)C(=O)N1CCC[C@H]1C(=O)NCc1ccccc1	.	-	-	.	-	.
CN(C)C(=O)c1cccc(-c2cccc(-c3nc(C(=O)NCc4ccccc4)cc4c3[C@@H](CCO)N(S(=O)C(C)(C)C)C4)c2)c1 (stereo partly specified)	.	-	-	.	61	.
SMILES	CHO parental Ca	GalR3 antagonist	TAAR1 ag	OX1R antag-1	TAAR1 antag	OX1R antag-2
COc1ccccc1OCC(=O)Nc1oc(-c2ccccc2)c(-c2ccccc2)c1C#N	-	-	-	50	-	-
Cc1ccc(NC(=S)NNC(=O)c2cccc([N+](=O)[O-])c2)cc1Cl	-	-	-	40.0	-	-
Cc1ccc2c(c1)[nH]c1c(N3CCN(Cc4ccccc4)CC3)ncnc12	-	-	-	-	-	-
COc1cc(/C=C/C(=O)c2ccc(C)c([N+](=O)[O-])c2)cc(OC)c1O	-	-	44.7	-	-	-
CCn1c(SCC(=O)Nc2nc3c(s2)CCCC3)nnc1-c1ccccc1	-	-	-	49	-	-
CC(C)(C)C(=O)NC(=S)N1CCCC1	-	-	-	-	-	-
COc1ccccc1/C=C/C(=O)NCC(=O)N/N=C/c1ccccc1	-	-	38	-	-	-
CCN(CC(=O)Nc1cc(S(=O)(=O)N2CCCCC2)ccc1Cl)Cc1ccccc1	-	-	-	-	-	-
O=C(c1cc2c(s1)-c1ccccc1S(=O)(=O)C2)N1CCN(Cc2ccccc2)CC1	-	-	-	-	51	-
Cc1ccc([N+](=O)[O-])cc1NC(=O)C(Sc1ccccc1)c1ccccc1 (stereo unspecified)	-	-	-	-	51.8	-
O=C1c2ccccc2C(=O)N1CCc1nc2ccccc2c(=O)n1-c1ccccn1	-	-	-	62.1	-	-
CNc1ccc2c3c(cccc13)C(=O)N(C)C2=O	79	-	157	-	-	88
O=C(O)/C=C/c1cnn(-c2ccccc2)c1	.	-	-	.	-	.
COc1ccccc1C(=O)Nc1ccccc1C(=O)NCc1ccco1	-	-	-	-	-	-
COc1ccc(NS(=O)(=O)c2cc(NC(=O)c3cncc(Br)c3)ccc2OC)cc1	-	-	-	-	50	-
Cc1ccc(Sc2cnn(-c3ccccc3)c(=O)c2Cl)cc1	38	-	-	-	-	-
CN1C(=O)/C(=C/c2ccccc2OCc2ccc(C(=O)O)cc2)NC1=S	-	-	-	-	-	-
COCCCNC(=O)CSc1nc2ccccc2c(=O)n1CCc1ccc(S(N)(=O)=O)cc1	-	-	-	-	57	-
Cc1oc2c(c1C(=O)c1ccc(Cl)cc1)C(=O)C(=O)c1ccccc1-2	.	-	-	.	-	.
CCC(=O)Nc1ccc2c(c1)C(=O)c1ccccc1C2=O	-	-	-	37	-	-
N#Cc1ccc(-c2ccc(OCC(=O)Nc3cccnc3)cc2)cc1	.	-	-	.	58.6	.
Cc1sc(NC(=O)COc2ccccc2)c(C#N)c1-c1ccccc1	-	-	-	-	-	-
COc1ccc(N/C=C2\CCc3ccccc3C2=O)cc1	-	-	-	38.6	-	-
COCCNC(=O)C1(C)CCCN(C(=O)c2cnc3ccccc3n2)C1 (stereo unspecified)	.	-	-	.	-	.
CCOc1cccc(C(=O)Nc2nc(-c3ccc(S(=O)(=O)N4CCOCC4)cc3)cs2)c1	-	-	-	-	53	-
COc1ccc(C2C3=C(Nc4ncnn42)c2ccccc2CCC3)cc1 (stereo unspecified)	-	-	-	-	-	-
COc1ccc2sc(-c3ccc(S(C)(=O)=O)cc3)c(C(=O)NCCc3c[nH]c4ccccc34)c2c1	-	-	-	-	58	-
